The values that follow come from ChEMBL document CHEMBL2346497, “Synthesis of novel cognition enhancers with pyrazolo[5,1-c][1,2,4]benzotriazine core acting at γ-aminobutyric acid type A (GABA(A)) receptor” (Bioorg Med Chem, 2013).

Structures are written as SMILES. Calls of active or inactive are those of the source. The rule behind the calls is not given here.

Series [1] relates to Rattus norvegicus. The series can be described thus: Procognitive effect in Harlan Wistar rat assessed as exploring time of familiar rat during social investigatory behaviour at 3 mg/kg, po administered 30 mins prior to testing measured for 5 mins by social learning test (reference value: 27.6 secs). It is filed as functional.
Series [2] concerns Mus musculus. The series can be described thus: Anxiolytic activity in CD1 albino mouse assessed as increase in time spent in illuminated side at 3 to 10 mg/kg, po administered 30 mins prior to testing measured for 5 mins by light-dark box test. The format is functional, organism-based. The essentials: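 Light/dark box: two equal acrylic compartments, one lit by a 60 W lamp, joined by a floor-level opening. Male CD-1 mice were dosed po in 1% CMC 30 min before the test, then placed in the centre of the lit side facing away from the dark side. Over 5 min, transfers and time in the light side were recorded, n = 8 mice per group.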

In series [3] the test system is Mus musculus. The series can be described thus: Neurotoxicity in CD1 albino mouse assessed as decrease in number of falls from rotating rod at 10 mg/kg, po by rota-rod test relative to control. The format is toxicity, organism-based. Further details: dose 10 mg/kg, route oral. To be noted: in vivo, TDE = time-dependent effect. In a few lines:
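Motor coordination was tested on a rota-rod turning at 24 rpm in male CD-1 mice dosed po in 1% CMC. Falls within 30 s were counted at a pretest and at 15, 30, 45 and 60 min after dosing. Each value is the mean of five mice, compared with CMC-treated controls.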
(The rotarod test checks motor coordination on a turning rod.)

Series [4] addresses T1, GABA-A receptor; alpha-1/beta-2/gamma-2 (Homo sapiens, UniProt P14867+P18507+P47870).
T1 sequence (P14867 whole entry): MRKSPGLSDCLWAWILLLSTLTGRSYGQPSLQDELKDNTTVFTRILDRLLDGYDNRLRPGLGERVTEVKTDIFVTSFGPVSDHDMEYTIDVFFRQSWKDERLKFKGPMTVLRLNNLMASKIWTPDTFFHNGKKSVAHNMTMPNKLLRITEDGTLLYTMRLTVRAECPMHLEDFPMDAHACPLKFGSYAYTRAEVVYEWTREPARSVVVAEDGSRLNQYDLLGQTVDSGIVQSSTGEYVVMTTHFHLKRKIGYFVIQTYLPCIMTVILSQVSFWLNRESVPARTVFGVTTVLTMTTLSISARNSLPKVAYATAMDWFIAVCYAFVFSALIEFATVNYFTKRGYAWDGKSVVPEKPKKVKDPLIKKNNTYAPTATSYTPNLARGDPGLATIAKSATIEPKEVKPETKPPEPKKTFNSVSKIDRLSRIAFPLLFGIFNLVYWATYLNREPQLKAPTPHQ
T1 sequence (P47870 whole entry): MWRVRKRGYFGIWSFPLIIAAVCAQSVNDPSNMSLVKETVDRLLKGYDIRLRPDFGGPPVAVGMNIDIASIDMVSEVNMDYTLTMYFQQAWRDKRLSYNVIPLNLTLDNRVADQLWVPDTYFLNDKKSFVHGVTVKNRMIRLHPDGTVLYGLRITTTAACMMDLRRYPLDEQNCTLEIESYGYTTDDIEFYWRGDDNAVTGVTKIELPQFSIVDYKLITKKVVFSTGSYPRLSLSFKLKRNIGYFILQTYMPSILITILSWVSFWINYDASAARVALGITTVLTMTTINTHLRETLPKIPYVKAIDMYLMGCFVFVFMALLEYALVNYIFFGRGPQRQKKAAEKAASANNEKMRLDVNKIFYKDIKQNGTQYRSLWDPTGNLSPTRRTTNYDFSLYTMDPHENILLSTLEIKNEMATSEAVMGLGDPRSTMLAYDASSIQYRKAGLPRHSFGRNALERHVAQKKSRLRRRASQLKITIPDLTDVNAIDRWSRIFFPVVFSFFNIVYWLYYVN
T1 sequence (P18507 whole entry): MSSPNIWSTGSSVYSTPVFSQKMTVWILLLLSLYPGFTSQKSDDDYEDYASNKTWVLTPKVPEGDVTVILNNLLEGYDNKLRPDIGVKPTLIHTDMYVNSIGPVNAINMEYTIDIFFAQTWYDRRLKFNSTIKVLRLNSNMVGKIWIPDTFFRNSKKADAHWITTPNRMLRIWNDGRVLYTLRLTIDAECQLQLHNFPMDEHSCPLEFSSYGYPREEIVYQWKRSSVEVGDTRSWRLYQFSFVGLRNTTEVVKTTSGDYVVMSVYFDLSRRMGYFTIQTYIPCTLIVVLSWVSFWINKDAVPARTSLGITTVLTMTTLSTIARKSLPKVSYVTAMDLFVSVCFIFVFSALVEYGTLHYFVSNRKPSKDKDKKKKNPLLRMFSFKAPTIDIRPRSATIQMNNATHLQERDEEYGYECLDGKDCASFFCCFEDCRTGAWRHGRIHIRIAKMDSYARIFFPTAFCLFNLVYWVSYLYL
The series can be described thus: Displacement of [3H]Ro15-1788 from recombinant GABA-A alpha1beta2gamma2 receptor benzodiazepine binding site (unknown origin) after 1 hr. It is filed as protein-complex assay. The essentials:
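Membranes came from clonal mammalian cell lines expressing α1β2γ2, α2β2γ2 or α5β3γ2 receptors, grown in MEM/EBSS with 10% FCS at 37 °C. Membranes were resuspended in 10 mM potassium phosphate, pH 7.4, with 100 mM KCl. Assays used 1–2 nM [3H]Ro15-1788 and test compound from 10^-9 to 10^-5 M, at least six concentrations. Diazepam at 10^-5 M defined nonspecific binding. Incubation ran 1 h at 4 °C. Single-point % inhibition was measured at 10 µM, and Ki by curve fitting; n = 5, in duplicate.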

Series [5] relates to Rattus norvegicus. The series can be described thus: Procognitive effect in Harlan Wistar rat assessed as exploring time of familiar rat during social investigatory behaviour at 1 mg/kg, po administered 30 mins prior to testing measured for 5 mins by social learning test (reference value: 27.6 secs). It is filed as functional.
Series [6] relates to Rattus norvegicus. The series can be described thus: Induction of acetylcholine release in Harlan Wistar rat parietal cortex at 10 mg/kg, ip after 60 to 80 mins by microdialysis method. It is filed as functional, organism-based. Further details: dose 10 mg/kg. The essentials: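 Microdialysis in the parietal cortex of male Wistar rats, with a horizontal tube implanted at AP 0.5 mm and H 2.3 mm from bregma. One day after surgery the tube was perfused with Ringer containing physostigmine. After a 1 h settling period, 20-min fractions were collected into HCl. Drug was given ip in 1% CMC at time 0. ACh was measured by HPLC with electrochemical detection, n = 6 rats.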

The target of series [7] is T2, Gamma-aminobutyric acid receptor subunit alpha-5 (Homo sapiens) (UniProt P31644).
T2 sequence (whole entry): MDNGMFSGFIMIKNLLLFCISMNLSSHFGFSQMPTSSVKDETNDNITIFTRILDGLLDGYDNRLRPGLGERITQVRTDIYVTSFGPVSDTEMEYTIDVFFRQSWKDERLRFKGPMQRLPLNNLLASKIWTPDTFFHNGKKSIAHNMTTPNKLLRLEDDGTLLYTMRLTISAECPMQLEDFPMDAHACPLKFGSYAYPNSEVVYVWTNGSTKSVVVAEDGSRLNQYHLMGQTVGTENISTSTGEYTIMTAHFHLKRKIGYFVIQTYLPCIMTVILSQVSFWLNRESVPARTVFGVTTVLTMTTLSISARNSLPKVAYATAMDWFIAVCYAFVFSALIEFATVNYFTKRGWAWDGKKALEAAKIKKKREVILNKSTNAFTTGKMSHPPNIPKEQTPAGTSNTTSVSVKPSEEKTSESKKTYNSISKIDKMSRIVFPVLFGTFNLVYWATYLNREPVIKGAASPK
The series is described as follows: Displacement of [3H]Ro15-1788 from recombinant GABA-A alpha5beta2gamma2 receptor benzodiazepine binding site (unknown origin) at 10 uM after 1 hr relative to control. On the technique in general: Loss of bound radioactivity is the signal in a displacement assay; it reports binding, not function.

As to `Cc1cnn2c1n[n+]([O-])c1ccc(OCc3ccncc3)cc12`, the results for the Time in the series on Rattus norvegicus [1] and with Rattus norvegicus [5] were 43.2 s and 33.2 s, respectively. Besides, the outcome in the series on Mus musculus [2] was inactive. Further, the Activity result in the series on Mus musculus [3] is reported as “tde”. In addition, in series [4], the Ki – broadly, a measure of affinity in units of concentration, obtained from inhibition or displacement – is 22.7 nM. Further, the outcome with Rattus norvegicus [6] was Active. Besides, the inhibition (commonly the change of the read-out against control, counted positive when it falls) in series [7] stood at 36%.
